Laboratory results reported in ChEMBL document CHEMBL1144035, “Synthesis, cytostatic and anti-HCV activity of 6-(N-substituted aminomethyl)-, 6-(O-substituted hydroxymethyl)- and 6-(S-substituted sulfanylmethyl)purine nucleosides” (Bioorg Med Chem, 2008).
Active and inactive are the calls of the source. The rule behind the calls is not given here.

What was measured:
HL-60 [1] = assay: Cytostatic activity in human HL60 cells assessed as inhibition of cell growth after 72 hrs by XTT assay; assay type: functional, cell-based; conditions: HL-60, 72 h
L1210 = assay: Cytostatic activity in mouse L1210 cells assessed as inhibition of cell growth after 72 hrs; assay type: functional, cell-based
Outline: (§1)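 Cultures from ATCC lines: mouse leukaemia L1210 (CCL 219), human promyelocytic leukaemia HL60 (CCL 240) and human T-lymphoblastoid CCRF-CEM (CCL 119). Growth inhibition was estimated from the cell count in a haematological analyzer (haemocytometer).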

CCRF-CEM [2] = assay: Cytostatic activity in human CCRF-CEM cells assessed as inhibition of cell growth after 72 hrs; assay type: functional, cell-based; outline: as §1
CCRF-CEM [3] = assay: Cytostatic activity in human CCRF-CEM cells assessed as inhibition of cell growth after 72 hrs by XTT assay; assay type: functional, cell-based
HeLa = assay: Cytostatic activity in human HeLa S3 cells assessed as inhibition of cell growth after 48 hrs by XTT assay; assay type: functional, cell-based
Hepatitis C virus = assay: Antiviral activity against Hepatitis C virus 1b after 3 days; assay type: functional, organism-based, Hepacivirus hominis; conditions: genotype 1b, 72 h
[4] = Cytotoxicity against human Huh7 cells after 3 days by MTT method; assay type: functional; conditions: Huh-7, 72 h
Outline: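 Cellular toxicity was read by MTT in Huh-7 cells carrying the con-1 HCV replicon, in duplicate (N = 2).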

MT4 = assay: Cytotoxicity against human MT4 cells after 4 days; assay type: functional; conditions: MT4, 96 h
Outline: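 Cellular toxicity was measured in MT-4 cells, N = 2.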

HL-60 [5] = assay: Cell cycle arrest in human HL60 cells by accumulation at G1 phase at 1 umol/L by flow cytometry relative to control; assay type: functional
Outline: (§2)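 HL-60 cells exposed to compound for 72 h at the single concentration in the line; the cell-cycle phase fraction is reported as a change relative to untreated control cells.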

HL-60 [6] = assay: Cell cycle arrest in human HL60 cells by accumulation at S phase at 1 umol/L by flow cytometry relative to control; assay type: functional; outline: as §2
HL-60 [7] = assay: Cell cycle arrest in human HL60 cells by accumulation at G2/M phase at 1 umol/L by flow cytometry relative to control; assay type: functional; outline: as §2
HL-60 [8] = assay: Cell cycle arrest in human HL60 cells by accumulation at G1 phase at 2.5 umol/L after 72 hrs by flow cytometry; assay type: functional
HL-60 [9] = assay: Cell cycle arrest in human HL60 cells by accumulation at S phase at 2.5 umol/L after 72 hrs by flow cytometry; assay type: functional
HL-60 [10] = assay: Cell cycle arrest in human HL60 cells by accumulation at G2/M phase at 2.5 umol/L after 72 hrs by flow cytometry; assay type: functional
HL-60 [11] = assay: Cell cycle arrest in human HL60 cells by accumulation at G1 phase at 5 umol/L after 72 hrs by flow cytometry; assay type: functional
HL-60 [12] = assay: Cell cycle arrest in human HL60 cells by accumulation at S phase at 5 umol/L after 72 hrs by flow cytometry; assay type: functional
HL-60 [13] = assay: Cell cycle arrest in human HL60 cells by accumulation at G2/M phase at 5 umol/L after 72 hrs by flow cytometry; assay type: functional
HL-60 [14] = assay: Cell cycle arrest in human HL60 cells by accumulation at G1 phase after 72 hrs by flow cytometry; assay type: functional, cell-based
HL-60 [15] = assay: Cytostatic activity in human HL60 cells assessed as inhibition of cell growth after 72 hrs; assay type: functional, cell-based; conditions: HL-60, 72 h; outline: as §1
HL-60 [16] = assay: Cell cycle arrest in human HL60 cells by depletion of cells at S phase after 72 hrs by flow cytometry; assay type: functional, cell-based
HL-60 [17] = assay: Cell cycle arrest in human HL60 cells by accumulation at G1 phase at 1 umol/L after 72 hrs by flow cytometry; assay type: functional
HL-60 [18] = assay: Cell cycle arrest in human HL60 cells by accumulation at S phase at 1 umol/L after 72 hrs by flow cytometry; assay type: functional
HL-60 [19] = assay: Cell cycle arrest in human HL60 cells by accumulation at G2/M phase at 1 umol/L after 72 hrs by flow cytometry; assay type: functional
HL-60 [20] = assay: Cell cycle arrest in human HL60 cells by accumulation at G1 phase at 22.5 umol/L by flow cytometry relative to control; assay type: functional; outline: as §2
HL-60 [21] = assay: Cell cycle arrest in human HL60 cells by accumulation at S phase at 22.5 umol/L by flow cytometry relative to control; assay type: functional; outline: as §2
HL-60 [22] = assay: Cell cycle arrest in human HL60 cells by accumulation at G2/M phase at 22.5 umol/L by flow cytometry relative to control; assay type: functional; outline: as §2
HL-60 [23] = assay: Cell cycle arrest in human HL60 cells by accumulation at G1 phase at 3 umol/L by flow cytometry relative to control; assay type: functional; outline: as §2
HL-60 [24] = assay: Cell cycle arrest in human HL60 cells by accumulation at S phase at 3 umol/L by flow cytometry relative to control; assay type: functional; outline: as §2
HL-60 [25] = assay: Cell cycle arrest in human HL60 cells by accumulation at G2/M phase at 3 umol/L by flow cytometry relative to control; assay type: functional; outline: as §2

Row | IC50 (HL-60 [1]) | IC50 (CCRF-CEM [2]) | IC50 (CCRF-CEM [3]) | EC50 (Hepatitis C virus) | IC50 (HL-60 [15]) | Structure (SMILES) | Activity (HeLa) | CC50 [4] | Activity (HL-60 [14]) | Activity (L1210) | other results
1 | 0.78 µM | 0.39 µM | 0.34 µM | 6 µM | 1.88 µM | [N-]=[N+]=NCc1ncnc2c1ncn2[C@@H]1O[C@H](CO)[C@@H](O)[C@H]1O | inactive | > 250 µM | Active | – | IC50 (L1210; L1210, 72 h): 1.59 µM; CC50 (MT4): 32 µM; Activity (HL-60 [5]): 1.57%; Activity (HL-60 [6]): 0.63%; Activity (HL-60 [7]): 1.3%; Activity (HL-60 [8]): 33%; Activity (HL-60 [9]): 59%; Activity (HL-60 [10]): 8%; Activity (HL-60 [11]): 24%; Activity (HL-60 [12]): 69%; Activity (HL-60 [13]): 8%; Activity (HL-60 [16]): Active; Activity (HL-60 [17]): 54%; Activity (HL-60 [18]): 37%; Activity (HL-60 [19]): 10%
2 | 19.2 µM | 9.2 µM | 4.65 µM | > 100 µM | 10.7 µM | OC[C@H]1O[C@@H](n2cnc3c(CSCc4ccccc4)ncnc32)[C@H](O)[C@@H]1O | inactive | > 100 µM | Active | inactive | Activity (HL-60 [20]): 1.99%; Activity (HL-60 [21]): 0.43%; Activity (HL-60 [22]): 0.88%
3 | 3.4 µM | – | – | 21 µM | 4 µM | CN(Cc1ncnc2c1ncn2[C@@H]1O[C@H](CO)[C@@H](O)[C@H]1O)c1ccccc1 | inactive | 21 µM | – | inactive | Activity (CCRF-CEM [2]): inactive; Activity (HL-60 [23]): 1.12%; Activity (HL-60 [24]): 0.87%; Activity (HL-60 [25]): 1.08%
